These results are taken from ChEMBL document CHEMBL4152363, “Andrographolide derivative as STAT3 inhibitor that protects acute liver damage in mice” (Bioorg Med Chem, 2018).

Active and inactive are the calls of the source. No cut-off for these calls is given here.

Data set [1] concerns the target T1, Signal transducer and activator of transcription 3 (Homo sapiens, UniProt P40763). Briefly: Inhibition of […] activation in human HeLa cells incubated […] for 16 hrs followed by compound addition measured after 4 hrs by luciferase reporter gene assay. It counts as cell-based. In short, it runs like this: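 NF-κB pathway in AD-293 or HeLa cells stimulated with 50 ng/mL TNF-α; compound treatment 4 h; luciferase activity read from cell extracts; EC50 derived.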

The next data set concerns HeLa. Briefly: Cytotoxicity against human HeLa cells. Type of data set: cell-based. Put shortly:
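AD-293 or HeLa cells grown in high-glucose DMEM with 10% FBS and 1% penicillin-streptomycin; compound exposure 24 h; cytotoxicity reported as CC10.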

Data set [2] concerns the target T2, Signal transducer and activator of transcription 1-alpha/beta (Homo sapiens) (UniProt P42224).
T2 sequence (whole entry): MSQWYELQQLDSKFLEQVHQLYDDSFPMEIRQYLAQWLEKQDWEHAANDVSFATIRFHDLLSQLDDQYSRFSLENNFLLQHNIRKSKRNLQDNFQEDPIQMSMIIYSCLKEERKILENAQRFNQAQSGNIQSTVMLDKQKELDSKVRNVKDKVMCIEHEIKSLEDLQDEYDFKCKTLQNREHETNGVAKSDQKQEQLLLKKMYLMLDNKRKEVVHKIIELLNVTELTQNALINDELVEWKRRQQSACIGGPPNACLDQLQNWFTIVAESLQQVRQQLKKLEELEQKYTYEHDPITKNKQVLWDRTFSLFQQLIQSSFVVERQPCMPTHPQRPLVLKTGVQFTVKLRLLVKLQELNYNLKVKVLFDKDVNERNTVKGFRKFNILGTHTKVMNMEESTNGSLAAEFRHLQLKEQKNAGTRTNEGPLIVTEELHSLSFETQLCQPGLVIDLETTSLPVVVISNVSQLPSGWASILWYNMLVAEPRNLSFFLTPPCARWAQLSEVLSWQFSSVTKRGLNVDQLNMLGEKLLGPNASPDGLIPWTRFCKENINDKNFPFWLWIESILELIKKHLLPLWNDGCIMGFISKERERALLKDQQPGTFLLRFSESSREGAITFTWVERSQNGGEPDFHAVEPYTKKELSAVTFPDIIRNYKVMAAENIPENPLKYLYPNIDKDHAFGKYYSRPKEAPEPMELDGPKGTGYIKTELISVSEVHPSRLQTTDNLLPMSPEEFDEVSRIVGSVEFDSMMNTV
Briefly: Inhibition of IFNgamma-stimulated STAT1 phosphorylation at Tyr701 residues in human AD293 cell lysates incubated with IFNgamma followed by compound addition at 10 uM by Western blot analysis. In short, it runs like this:
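AD-293 cells treated with 1 μg/mL IFN-γ alone or with compounds at 10 μM; phospho- and total STAT1 and STAT3 assessed by western blot; representative of at least three independent experiments.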
Background: Immunoblotting shows a protein as a band on a membrane.

The target in data set [3] is T1, Signal transducer and activator of transcription 3. The data set is described as follows: Inhibition of DNA binding activity of STAT3 in human AD293 cells up to 40 uM. Type of data set: cell-based. In short, it runs like this:
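STAT3 DNA binding measured with TransAM STAT family ELISA kit per manufacturer; competition control with threefold free oligo; mean ± SD of three separate experiments.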

Data set [4] concerns Mus musculus. Briefly: Toxicity in Balb/c mouse assessed as change in body weight at 30 mg/kg, po qd for 7 days. The note with it: in vivo, 168 h. Type of data set: organism-based. Put shortly:
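Male BalB/C mice (20–25 g, 6–8 weeks, 1-week acclimation) dosed orally 30 mg/kg once daily 7 days, then subcutaneous CCl4 (40% in olive oil, 10 ml/kg); body weight tracked during treatment; S.E.M.; two independent experiments, n=5.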

In data set [5] the test system is Mus musculus. The data set is described as follows: Antifibrotic activity in CCL4-induced acute liver damage Balb/c mouse model assessed as decrease in collagen deposition in liver at 30 mg/kg, po qd for 7 days measured after 16 hrs post CCL4 challenge by masson trichome staining based assay. Type of data set: functional, organism-based. Put shortly: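 Male BalB/C mice given oral 30 mg/kg daily for 7 days, then sc CCl4 (40% in olive oil, 10 ml/kg); sacrificed 16 h later; livers fixed in 10% formaldehyde, paraffin sections stained with H&E or Masson's trichrome, light microscopy, ≥3 sections per liver; n=5, two experiments.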

Data set [6] concerns Mus musculus. The data set is described as follows: Antifibrotic activity in CCL4-induced acute liver damage Balb/c mouse model assessed as decrease in alpha-SMA expression in areas surrounding blood vessels at 30 mg/kg, po qd for 7 days measured after 16 hrs post CCL4 challenge by masson trichome staining based assay. The note with it: in the assay text read “immunohistochemistry” for “masson trichome staining based assay”. Type of data set: functional, organism-based. In short, it runs like this:
(§1)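 Liver sections from mice dosed orally 30 mg/kg daily 7 days then sc CCl4, killed 16 h after; H2O2 block, goat serum/BSA/gelatin blocking 1 h RT, primary antibody (α-SMA, Ki67, PCNA or STAT3) 4 °C overnight, HRP secondary, DAB, hematoxylin counterstain; >30 fields at 400× quantified; n=5.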

Data set [7] has as its system Mus musculus. Briefly: Reduction in MMP10 mRNA expression level in CCL4-induced acute liver damage in Balb/c mouse at 30 mg/kg, po qd for 7 days measured after 16 hrs post CCL4 challenge by qRT-PCR method. Type of data set: functional, organism-based. Put shortly:
(§2)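 Mice given 30 mg/kg orally once daily 7 days before sc CCl4 (40% in olive oil, 10 ml/kg); livers harvested 16 h later, PBS-washed, stored at −70 °C for RNA extraction and transcript quantification; n=5, two independent experiments.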
For orientation: Quantitative PCR measures a nucleic acid by following its amplification.

In data set [8] the test system is Mus musculus. Briefly: Reduction in Col1a1 mRNA expression level in CCL4-induced acute liver damage in Balb/c mouse at 30 mg/kg, po qd for 7 days measured after 16 hrs post CCL4 challenge by qRT-PCR method. Type of data set: functional, organism-based. Put shortly:
as §2

The test system of data set [9] is Mus musculus. The data set is described as follows: Reduction in Col3a1 mRNA expression level in CCL4-induced acute liver damage in Balb/c mouse at 30 mg/kg, po qd for 7 days measured after 16 hrs post CCL4 challenge by qRT-PCR method. Type of data set: functional, organism-based. Put shortly: as §2
Data set [10] has as its system Mus musculus. The data set is described as follows: Reduction in serum ALT level in CCL4-induced acute liver damage in Balb/c mouse at 30 mg/kg, po qd for 7 days measured after 16 hrs post CCL4 challenge […]. It counts as functional, organism-based.
Data set [11] relates to Mus musculus. Briefly: In vivo inhibition of STAT3 expression level in CCL4-induced acute liver damage in Balb/c mouse assessed as decrease in nuclear STAT3 phosphorylation at 30 mg/kg, po qd for 7 days measured after 16 hrs post CCL4 challenge by hematoxylin staining based immunohistochemistry method. Type of data set: functional, organism-based. Put shortly:
as §1

Data set [12] deals with Mus musculus. The data set is described as follows: Antiinflammatory activity in CCL4-induced acute liver damage Balb/c mouse model assessed as decrease in serum TGF-beta levels at 30 mg/kg, po qd for 7 days measured after 16 hrs post CCL4 challenge. It counts as functional, organism-based. In short, it runs like this: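 BalB/C males dosed orally 30 mg/kg daily for 7 days, then sc CCl4 (40% in olive oil, 10 ml/kg); serum collected 16 h post-CCl4 after CO2 anaesthesia, stored at −70 °C until IL-6, MCP-1 or TGF-β analysis; n=5.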

For data set [13], the target named is T1, Signal transducer and activator of transcription 3. The data set is described as follows: Inhibition of STAT3 in human AD293 cells assessed as decrease in TGFbeta-stimulated SMAD2/3 activation up to 10 uM incubated for 16 hrs by luciferase reporter gene assay relative to control. Type of data set: cell-based. Put shortly: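 AD-293 cells carrying SMAD2/3 promoter in pGL4.20 luciferase vector, stimulated with TGF-β 100 ng/ml for 16 h with compound up to 10 µM; luciferase activity measured in cell extracts.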
On the technique in general: In a reporter assay the amount or activity of a reporter protein is the signal.

T1 sequence (P40763 whole entry): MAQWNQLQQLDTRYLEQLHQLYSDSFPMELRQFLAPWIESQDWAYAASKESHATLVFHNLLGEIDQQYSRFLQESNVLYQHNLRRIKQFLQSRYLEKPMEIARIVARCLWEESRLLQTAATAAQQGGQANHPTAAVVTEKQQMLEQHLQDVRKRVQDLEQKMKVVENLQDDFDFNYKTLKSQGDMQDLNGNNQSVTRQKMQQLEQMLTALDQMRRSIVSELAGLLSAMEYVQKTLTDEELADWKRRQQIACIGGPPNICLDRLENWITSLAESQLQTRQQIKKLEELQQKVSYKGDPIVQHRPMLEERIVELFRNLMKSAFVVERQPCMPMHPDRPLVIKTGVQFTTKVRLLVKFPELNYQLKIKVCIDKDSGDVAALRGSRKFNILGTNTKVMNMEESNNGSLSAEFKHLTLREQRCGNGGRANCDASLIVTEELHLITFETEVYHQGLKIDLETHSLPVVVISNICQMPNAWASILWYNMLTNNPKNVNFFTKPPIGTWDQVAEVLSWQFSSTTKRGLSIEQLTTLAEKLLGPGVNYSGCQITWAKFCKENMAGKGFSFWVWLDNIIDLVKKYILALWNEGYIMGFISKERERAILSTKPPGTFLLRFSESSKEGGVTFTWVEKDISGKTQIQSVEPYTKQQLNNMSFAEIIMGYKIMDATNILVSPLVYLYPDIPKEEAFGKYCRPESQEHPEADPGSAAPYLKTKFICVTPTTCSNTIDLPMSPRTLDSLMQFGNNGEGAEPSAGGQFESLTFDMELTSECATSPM

In data set [1], `CC(C)(C)[Si](C)(C)O[C@@H]1COC(=O)/C1=C/C[C@@H]1[C@]2(CC[C@H]3[C@@]1(C)CCC(=O)[C@@]3(C)CO)CO2` came in with a concentration giving a half-maximal response (EC50) greater than 10 µM. The molecule also came in with a CC10 in the data set on HeLa greater than 10 µM. Besides, the inhibition entry in [2] and in [3] was “inactive” throughout. In the data set with Mus musculus [4], the Activity result is “Non-Toxic”. The result in the data set with Mus musculus [5], with Mus musculus [6], in the data set on Mus musculus [7] and in the data set with Mus musculus [12] was Active. For the same molecule, the outcome in the data set with Mus musculus [8], in the data set with Mus musculus [9] and with Mus musculus [10] was inactive. Moreover, the inhibition result in the data set on Mus musculus [11] is “Active”. For the same molecule, the inhibition in data set [13] is less than 50%.

Usually EC50 stands for the concentration at which the effect is half-maximal. A lower EC50 goes with a more potent agent. Usually inhibition stands for the percentage by which the read-out fell short of the control.
